ChEMBL document CHEMBL4028892, “Discovery of a 1-Methyl-3,4-dihydronaphthalene-Based Sphingosine-1-Phosphate (S1P) Receptor Agonist Ceralifimod (ONO-4641). A S1P1 and S1P5 Selective Agonist for the Treatment of Autoimmune Diseases” (J Med Chem, 2017)

What was measured:
[1] = target: T1, Sphingosine 1-phosphate receptor 1 (Homo sapiens, UniProt P21453); assay: Agonist activity at human S1P1 receptor expressed in CHO-K1 cells assessed as increase in S1P-stimulated calcium influx preincubated for 5 mins followed by S1P stimulation measured every 3 secs by fluorescence method; type: functional, cell-based
In short: (§1)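 Fura2 Ca2+ assay in CHO-K1 cells stably expressing human S1P1 or S1P3. Cells were loaded with 5 μM Fura2-AM in Ham's F12 (10% FBS, 20 mM HEPES pH 7.4, 2.5 mM probenecid) for 60 min at 37 °C, then washed. After a 30 s baseline, compound was added (0.1 nM–30 μM final, DMSO), then 100 nM S1P 5 min later. Ratio read every 3 s (ex 340/380, em 500 nm). Increase ratio (%) = B/A×100 against the DMSO-well S1P peak; EC50 taken from the concentration series; mean of ≥2 data points.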

[2] = target: Sphingosine 1-phosphate receptor 3 (Homo sapiens, UniProt Q99500); assay: Agonist activity at human S1P3 receptor expressed in CHO-K1 cells assessed as increase in S1P-stimulated calcium influx preincubated for 5 mins followed by S1P stimulation measured every 3 secs by fluorescence method; type: cell-based
[3] = organism: Homo sapiens; assay: Selectivity ratio of EC50 for human S1P3 receptor to EC50 for human S1P1 receptor; in short: as §1
[4] = tested on: Mus musculus; assay: Decrease in peripheral lymphocyte levels in po dosed BALB/c mouse at 4 hrs by automated hematology analyzer; type: functional
In short: (§2)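 Compound given orally to 6-week-old male BALB/c mice. At 4 or 24 h, blood was taken from the abdominal aorta under ether anaesthesia and lymphocytes counted on an automated haematology analyser. Counts expressed as % of the vehicle-group mean; ED50 is the dose lowering counts to 50%. One experiment, five mice.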

[5] = target: S1P3 receptor (sphingosine 1-phosphate receptor 3) (Homo sapiens, UniProt Q99500); assay: Agonist activity at human S1P3 receptor expressed in CHO-K1 cells assessed as increase in S1P-stimulated calcium influx at 30 uM preincubated for 5 mins followed by S1P stimulation measured every 3 secs by fluorescence method relative to control; type: cell-based; settings: CHO-K1 cells expressing human S1P3 receptor, read-out: max activation; in short: as §1
[6] = tested on: Mus musculus; assay: Decrease in peripheral lymphocyte levels in po dosed BALB/c mouse at 24 hrs by automated hematology analyzer; type: functional; in short: as §2
[7] = Protein binding in cynomolgus monkey serum at 50 to 5000 ng/ml after 10 mins by ultracentrifugation method; type: ADME, cell-free, Macaca fascicularis; settings: read-out: PB
In short: (§3)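 Serum protein binding measured at compound concentrations of 50, 500 and 5,000 ng/mL. Mean of four binding experiments.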

[8] = Protein binding in Lewis rat serum at 50 to 5000 ng/ml after 10 mins by ultracentrifugation method; type: ADME, cell-free; settings: read-out: PB; in short: as §3
[9] = Metabolic stability in mouse liver microsomes assessed as parent compound remaining after 2 hrs by radio-HPLC method; type: ADME, microsome; settings: read-out: Stability
In short: (§4)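 Tritium-labelled compound incubated for 2 h in liver microsomes of each species. Read-out was % of unchanged form remaining; mean of two experiments.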

[10] = Metabolic stability in Sprague-Dawley rat liver microsomes assessed as parent compound remaining after 2 hrs by radio-HPLC method; type: ADME, microsome; settings: read-out: Stability; in short: as §4
[11] = Metabolic stability in cynomolgus monkey liver microsomes assessed as parent compound remaining after 2 hrs by radio-HPLC method; type: ADME, Macaca fascicularis, microsome; settings: read-out: Stability; in short: as §4
[12] = Metabolic stability in human liver microsomes assessed as parent compound remaining after 2 hrs by radio-HPLC method; type: ADME, microsome; settings: read-out: Stability; in short: as §4
[13] = Protein binding in mouse serum at 50 to 5000 ng/ml after 10 mins by ultracentrifugation method; type: ADME, cell-free; settings: read-out: PB; in short: as §3
[14] = Protein binding in Sprague-Dawley rat serum at 50 to 5000 ng/ml after 10 mins by ultracentrifugation method; type: ADME, cell-free; settings: read-out: PB; in short: as §3
[15] = Protein binding in human serum at 50 to 5000 ng/ml after 10 mins by ultracentrifugation method; type: ADME, cell-free; settings: read-out: PB; in short: as §3
[16] = target: T1, Sphingosine 1-phosphate receptor 1; assay: Agonist activity at human S1P1 receptor expressed in CHO-K1 cells assessed as inhibition of forskolin-stimulated cAMP accumulation after 30 mins by ELISA; type: functional, cell-based
[17] = target: Sphingosine 1-phosphate receptor 5 (Homo sapiens, UniProt Q9H228); assay: Agonist activity at human S1P5 receptor expressed in CHO-K1 cells assessed as inhibition of forskolin-stimulated cAMP accumulation after 30 mins by ELISA; type: functional, cell-based
Sequence of Sphingosine 1-phosphate receptor 5 (Q9H228 whole entry): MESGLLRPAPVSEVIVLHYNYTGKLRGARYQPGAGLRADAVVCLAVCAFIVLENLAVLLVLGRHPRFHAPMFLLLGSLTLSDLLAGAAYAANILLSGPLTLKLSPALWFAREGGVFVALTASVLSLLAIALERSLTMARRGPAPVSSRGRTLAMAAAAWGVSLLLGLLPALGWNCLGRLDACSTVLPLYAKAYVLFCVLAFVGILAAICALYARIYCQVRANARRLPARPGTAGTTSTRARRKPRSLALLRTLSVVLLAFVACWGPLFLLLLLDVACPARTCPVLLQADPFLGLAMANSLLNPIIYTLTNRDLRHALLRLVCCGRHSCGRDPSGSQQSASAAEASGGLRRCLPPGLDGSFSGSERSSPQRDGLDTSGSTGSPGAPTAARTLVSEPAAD

Sequence of Sphingosine 1-phosphate receptor 3 (Q99500 whole entry): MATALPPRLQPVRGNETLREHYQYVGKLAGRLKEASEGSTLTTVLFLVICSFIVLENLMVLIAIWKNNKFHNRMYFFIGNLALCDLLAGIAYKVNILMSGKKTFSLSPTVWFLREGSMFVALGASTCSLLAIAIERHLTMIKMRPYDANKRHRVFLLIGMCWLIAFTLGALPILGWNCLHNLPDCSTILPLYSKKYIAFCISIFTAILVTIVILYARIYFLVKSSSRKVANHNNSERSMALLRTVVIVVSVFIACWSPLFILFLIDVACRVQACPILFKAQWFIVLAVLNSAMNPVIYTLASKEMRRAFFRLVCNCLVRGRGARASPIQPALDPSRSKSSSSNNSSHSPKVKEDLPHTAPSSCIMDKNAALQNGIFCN
T1 sequence (P21453 whole entry): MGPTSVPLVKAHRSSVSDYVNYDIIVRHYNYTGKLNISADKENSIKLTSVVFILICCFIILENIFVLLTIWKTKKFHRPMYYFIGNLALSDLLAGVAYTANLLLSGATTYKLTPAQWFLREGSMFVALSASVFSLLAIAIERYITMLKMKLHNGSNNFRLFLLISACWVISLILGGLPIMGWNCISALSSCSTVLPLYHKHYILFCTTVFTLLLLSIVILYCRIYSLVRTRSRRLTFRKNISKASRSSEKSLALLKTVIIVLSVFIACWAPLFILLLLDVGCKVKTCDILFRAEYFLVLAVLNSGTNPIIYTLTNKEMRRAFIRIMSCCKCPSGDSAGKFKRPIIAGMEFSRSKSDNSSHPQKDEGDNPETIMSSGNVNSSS
Sequence of S1P3 receptor (sphingosine 1-phosphate receptor 3) (Q99500 whole entry): as the sequence (Q99500 whole entry) above

Structure (SMILES)	EC50 [1] [nM]	EC50 [2] [nM]	Ratio EC50 [3]	ED50 [4] [mg/kg]	other results
COc1cc(CC(C)(C)O)ccc1COc1ccc2c(c1)CCC(CN1CC(C(=O)O)C1)=C2C	6.6	> 30000	> 4500	0.16	–
CC1=C(CN2CC(C(=O)O)C2)CCc2cc(OCc3ccc4ccccc4c3)ccc21	54	> 10000	> 190	–	–
CC1=C(CN2CC(C(=O)O)C2)CCc2cc(OCC3Cc4ccccc4C3)ccc21	7.9	> 30000	> 3800	> 1	–
COc1cc(COc2ccc3c(c2)CCC(CN2CC(C(=O)O)C2)=C3C)ccc1CC(C)C	3	4000	1300	0.034	–
CCCc1cc(OC)c(COc2ccc3c(c2)CCC(CN2CC(C(=O)O)C2)=C3C)cn1	57	> 30000	> 530	> 0.1	–
CC1=C(CN2CC(C(=O)O)C2)CCc2cc(OCCC3CCc4ccccc43)ccc21 (configuration not stated)	1.7	5500	> 3200	> 1	–
COc1cc(C)ccc1COc1ccc2c(c1)CCC(CN1CC(C(=O)O)C1)=C2C	1.4	> 30000	> 21000	> 0.1	–
CCCc1ccc(COc2ccc3c(c2)CCC(CN2CC(C(=O)O)C2)=C3C)c(OC)n1	0.58	6800	12000	0.011	–
CCCc1ccc(COc2cc3c(cc2C)C(C)=C(CN2CC(C(=O)O)C2)CC3)c(OC)c1	540	> 30000	> 56	–	–
CC1=C(CN2CC(C(=O)O)C2)CCc2cc(OCc3ccc(CC(C)C)cc3)ccc21	5	> 30000	> 6000	0.39	Emax at 3 s, 30 µM [5]: < 50%
CC1=C(CN2CC(C(=O)O)C2)CCc2cc(OCCCc3ccccc3)ccc21	–	–	1700	0.4	–
COc1cc(CC(C)C)ccc1COc1ccc2c(c1)CCC(CN1CC(C(=O)O)C1)=C2C	1	9300	9300	0.0092	ED50 [6]: 0.04 mg/kg
[3H]C(C1=C(C)c2ccc(OCc3ccc(CCC)cc3OC)cc2CC1)N1CC(C(=O)O)C1 (configuration not stated)	–	–	–	–	fraction unbound at 10 min [7]: 0.027 to 0.029; fraction unbound at 10 min [8]: 0.023 to 0.028; remaining at 2 h [9]: 93.3%; remaining at 2 h [10]: 92.6%; remaining at 2 h [11]: 94.1%; remaining at 2 h [12]: 95.2%; fraction unbound at 10 min [13]: 0.029 to 0.038; fraction unbound at 10 min [14]: 0.018 to 0.023; fraction unbound at 10 min [15]: 0.029 to 0.032
CCc1ccc(COc2ccc3c(c2)CCC(CN2CC(C(=O)O)C2)=C3C)c(OC)c1	0.58	> 30000	> 52000	0.026	ED50 [6]: 0.3 mg/kg
CC1=C(CN2CC(C(=O)O)C2)CCc2cc(OCC3CCc4ccccc4C3)ccc21 (configuration not stated)	19	> 30000	> 1600	–	–
CCCc1ccc(COc2ccc3c(c2C)CCC(CN2CC(C(=O)O)C2)=C3C)c(OC)n1	1.2	> 30000	> 25000	0.017	EC50 [16]: 0.19 nM; EC50 [17]: 0.92 nM; ED50 [6]: 0.048 mg/kg
CC1=C(CN2CC(C(=O)O)C2)CCc2cc(OCc3ccc(CC(C)C)cc3C)ccc21	13	> 30000	> 2300	0.23	–
CC1=C(CN2CC(C(=O)O)C2)CCc2cc(OCc3ccc(CC(C)C)cc3Cl)ccc21	4.5	> 30000	> 6700	0.19	–
CCCCc1ccc(COc2ccc3c(c2)CCC(CN2CC(C(=O)O)C2)=C3C)c(OC)c1	3.5	> 30000	> 8600	0.09	ED50 [6]: 0.18 mg/kg
CC1=C(CN2CC(C(=O)O)C2)CCc2cc(OCCC3CCCc4ccccc43)ccc21 (configuration not stated)	97	> 30000	> 310	–	–
CCCc1ccc(COc2ccc3c(c2C)CCC(CN2CC(C(=O)O)C2)=C3C)c(OC)c1	1.2	> 30000	> 25000	0.032	EC50 [16]: 0.072 nM; EC50 [17]: 0.98 nM; ED50 [6]: 0.072 mg/kg
CC1=C(CN2CC(C(=O)O)C2)CCc2cc(OCc3ccc(CC(C)C)cc3F)ccc21	2.6	> 30000	> 12000	0.073	–
